Measurements from PubChem BioAssay.
Active and inactive are the calls of the source.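 How the source made its calls, unless noted: active means viability at or under a set limit in both replicates, limit being median viability minus 3 SD (cut at about 48% in these data, passing the limit was not always enough); inconclusive means at or under the limit in just one replicate; inactive means at or above the limit in both replicates.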

Assays:
[1] = Her2 expression decrease, cell viability multiplex – SKBR3 breast tumor cells, AlphaScreen, ATP viability, primary screen (AID 461;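 active means Her2 level under about 52% in both replicate screens, with viability over 70% of control, limit read from the data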;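 on Her2 level: lower value means less Her2 protein in the cells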;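 on viability: percent of carrier control wells set as 100% viability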); conditions: SKBR3 Her2 protein level, 18-24 h, measured here: SKBR3 viability, ATP luminescence, at 10 µM
[2] = molecular target: Receptor tyrosine-protein kinase erbB-2 (Homo sapiens) (UniProt P04626); test: as above; conditions: 18-24 h, at 10 µM, stronger effect = lower value
Chain of Receptor tyrosine-protein kinase erbB-2 (Homo sapiens) (P04626 whole entry, looked up): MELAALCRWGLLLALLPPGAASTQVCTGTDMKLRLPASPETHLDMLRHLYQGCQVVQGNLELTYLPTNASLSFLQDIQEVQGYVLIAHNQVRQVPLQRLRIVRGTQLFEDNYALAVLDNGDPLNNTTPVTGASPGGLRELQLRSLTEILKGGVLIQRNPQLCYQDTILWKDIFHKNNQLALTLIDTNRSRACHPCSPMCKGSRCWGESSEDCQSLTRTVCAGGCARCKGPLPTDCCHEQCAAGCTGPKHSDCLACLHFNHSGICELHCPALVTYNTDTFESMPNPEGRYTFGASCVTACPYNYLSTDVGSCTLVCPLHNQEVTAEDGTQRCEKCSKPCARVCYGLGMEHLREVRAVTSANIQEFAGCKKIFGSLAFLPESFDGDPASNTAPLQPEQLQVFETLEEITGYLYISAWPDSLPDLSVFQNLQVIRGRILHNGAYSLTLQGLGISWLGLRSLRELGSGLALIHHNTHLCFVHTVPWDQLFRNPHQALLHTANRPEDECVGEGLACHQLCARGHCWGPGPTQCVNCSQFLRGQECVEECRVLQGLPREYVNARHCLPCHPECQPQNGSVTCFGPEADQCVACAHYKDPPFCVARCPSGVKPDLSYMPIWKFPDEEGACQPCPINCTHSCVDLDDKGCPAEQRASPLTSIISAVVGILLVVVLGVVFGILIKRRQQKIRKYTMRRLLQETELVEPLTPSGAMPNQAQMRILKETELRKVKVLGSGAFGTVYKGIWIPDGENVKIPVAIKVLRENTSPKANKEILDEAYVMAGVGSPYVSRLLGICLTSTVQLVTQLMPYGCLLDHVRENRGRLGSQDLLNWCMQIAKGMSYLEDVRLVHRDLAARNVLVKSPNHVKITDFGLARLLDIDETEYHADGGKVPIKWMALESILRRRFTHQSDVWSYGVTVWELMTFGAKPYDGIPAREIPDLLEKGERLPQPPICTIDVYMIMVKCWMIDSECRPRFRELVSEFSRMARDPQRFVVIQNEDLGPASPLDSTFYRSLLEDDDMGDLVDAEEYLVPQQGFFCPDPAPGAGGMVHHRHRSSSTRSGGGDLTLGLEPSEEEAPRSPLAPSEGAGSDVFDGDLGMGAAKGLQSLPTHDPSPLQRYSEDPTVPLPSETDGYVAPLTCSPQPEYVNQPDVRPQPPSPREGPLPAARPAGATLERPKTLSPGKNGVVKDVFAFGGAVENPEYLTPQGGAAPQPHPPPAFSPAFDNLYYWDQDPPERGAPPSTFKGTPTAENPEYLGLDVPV

[3] = reduced viability of SK-BR-3 breast cancer cells – cell-based, 24 h, human, pilot screen (AID 572;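 active means viability at or below 10% of carrier control in both of two separate runs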;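 further: compound exposure lasted between 18 and 24 h rather than exactly 24 h; 100% = carrier-treated control wells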); conditions: SK-BR-3 viability, CellTiter-Glo luminescence, at 10 µM, stronger effect = lower value
[4] = HUVEC growth inhibition – cell-based, human, primary screen (AID 575;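 active means viability at or below 30% in both replicate assays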;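 further: 100% = median of untreated cell wells with 0.1% DMSO on each plate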); conditions: HUVEC proliferation, CellTiter-Glo luminescence, 72 h; at 10 µM; stronger effect = lower value
How it was run: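 System – primary HUVEC, no more than 12 passages · Medium – Low-serum (2% FBS) EBM, supplemented · Times – 72 h exposure, 37 °C, 5% CO2, 30 min RT equilibration · Measured by – luminescent ATP assay · Read-out – % viability relative to median vehicle-well signal on each plate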

[5] = H69AR cell proliferation blockers – human, duplicate replicates, primary screen (AID 580); conditions: H69AR lung tumor cells viability, ATP luminescence, 72 h; at 10 µM; stronger effect = lower value;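 further: 100% = mean luminescence of untreated wells and 0% = no signal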
[6] = MRP1 drug-resistance reversers in H69AR cells – cell-based, doxorubicin co-treatment, pilot screen (AID 601;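 active means viability loss from added drug above about 55%, and viability with drug at most 40%, in both replicates, limit read from the data, passing the limit was not always enough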); conditions: CellTiter-Glo, 72 h, at 10 µM; for differential viability (reversal): stronger effect = higher value
[7] = yeast transport mutant growth inhibition pilot in 384-well plates, post-Golgi transport modulator project (AID 636; in the data active means inhibition above about 31%); conditions: absorbance 615 nm, about 18 h, stronger effect = higher value
[8] = growth suppression of yeast trafficking mutant, preliminary HTS, modulators of trafficking downstream of Golgi apparatus project, 1536-format plate, OD 615 nm (AID 637; in the data active means inhibition above about 30%); conditions: yeast transport mutant growth, absorbance 615 nm, 18 h; stronger effect = higher value
[9] = H69AR cells + 2 uM doxorubicin, measured here: viability with 2 uM doxorubicin, stronger effect = lower value
[10] = H69AR cells, compound alone cytotoxicity

| SMILES | viability [1] | Her2 level [2] | viability [3] | viability [4] | viability [5] | differential viability (reversal) ([6]; H69AR cells + 2 uM doxorubicin) | viability [6, 9] | viability [6, 10] | inhibition [7] | inhibition [8] |
| --- | --- | --- | --- | --- | --- | --- | --- | --- | --- | --- |
| Cc1oc(-c2ccccc2Cl)nc1CSCC(=O)N1CCCC1 | 72% | 86.5% (inactive) | 72% (inactive) | 79.4% (inactive) | 99.5% (inactive) | 14.6% (inactive) | 85% | 99.5% | -0.93% (inactive) | 6.61% (inactive) |
| COC(=O)c1cccc(NC(=O)NC2CCCN2S(=O)(=O)c2ccc(Cl)cc2)c1 (stereo not given) | 83% | 75.5% (inactive) | 83% (inactive) | 82.6% (inactive) | 94.1% (inactive) | 11.4% (inactive) | 82.7% | 94.1% | -4.53% (inactive) | -7.05% (inactive) |
| COc1ccc(CC(=O)N2CCOCC2)cc1OC | 97.5% | 99% (inactive) | 97.5% (inactive) | 102% (inactive) | 91.9% (inactive) | -2.21% (inactive) | 94.2% | 91.9% | 0.13% (inactive) | 3.28% (inactive) |
| O=C(NCC(c1cccnc1)N1CCN(c2ccc(F)cc2)CC1)c1ccc(F)cc1 (stereo not given) | 90% | 86.5% (inactive) | 90% (inactive) | 103% (inactive) | 92.7% (inactive) | 1.7% (inactive) | 91% | 92.7% | -3.11% (inactive) | 8.25% (inactive) |
| COc1cc(C)c(N)cc1C(C)C | 103% | 91% (inactive) | 103% (inactive) | 89.2% (inactive) | 94.1% (inactive) | 1.33% (inactive) | 92.8% | 94.1% | -2.93% (inactive) | -0.82% (inactive) |
| COc1ccccc1C(=O)Nc1ccc(N2CCN(S(C)(=O)=O)CC2)cc1 | 99.5% | 106% (inactive) | 99.5% (inactive) | 144% (inactive) | 97.2% (inactive) | 12.7% (inactive) | 84.5% | 97.2% | -1.89% (inactive) | -4% (inactive) |
| O=C(CSc1nnnn1-c1ccc2c(c1)OCO2)NCc1cccs1 | 88% | 90.5% (inactive) | 88% (inactive) | 93.2% (inactive) | 86.8% (inactive) | -7.04% (inactive) | 93.8% | 86.8% | -5.68% (inactive) | -1.64% (inactive) |
| CC1CN(S(=O)(=O)c2cccc(C(=O)OCc3cc(=O)oc4cc(O)ccc34)c2)CC(C)O1 (stereo not given) | 80.5% | 87% (inactive) | 80.5% (inactive) | 61.1% (inactive) | 78.2% (inactive) | 16.1% (inactive) | 62.1% | 78.2% | -6% (inactive) | -4.43% (inactive) |
